This note sets out measurements from ChEMBL document CHEMBL1667804, “Design and synthesis of caffeoyl-anilides as portmanteau inhibitors of HIV-1 integrase and CCR5” (Bioorg Med Chem, 2011).

Each structure is given as a SMILES string. Active and inactive are the calls of the source. The calls are words filed in the database; no cut-off is given here.

The test system of series [1] is Human immunodeficiency virus 1. Nature of the series: Antiviral activity against HIV1 NL4.3 infected in human CEM-GFP T cells assessed as inhibition of p24 antigen production at highest non cytotoxic concentration after 7 days by ELISA. The series is classed as functional, CCRF-CEM. In a few lines:
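HIV-1 NL4.3 infection of CEM-GFP cells at MOI 0.05, with compound at the highest noncytotoxic concentration (95% viability in MTT) for 7 days. p24 in day-7 supernatant measured by capture ELISA. Reported as % decrease versus untreated infected cells. Preliminary screen by GFP microfluorometry.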
Background: An ELISA detects its analyte on a solid surface through an enzyme-linked reagent.

Series [2] deals with Human immunodeficiency virus type 1 reverse transcriptase (Human immunodeficiency virus 1) (UniProt Q72547). The series is described as follows: Inhibition of HIV1 reverse transcriptase.
Series [3] is described as follows: Cytotoxicity against human CEM-GFP cells assessed as highest non cytotoxic concentration after 48 hrs by MTT assay. The series is classed as cell-based, CCRF-CEM. To be noted: read-out: MNCC. In a few lines:
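Viability by MTT in CEM-GFP cells after 48 h, absorbance at 540 nm. Viability first measured at three concentrations, then further dilutions made to find the concentration giving 95% viability.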
A general note: Tetrazolium assays rely on reduction of a dye to a coloured formazan, in cell work by metabolically active cells.

Series [4] has as its target Human immunodeficiency virus type 1 integrase (Human immunodeficiency virus 1) (UniProt Q7ZJM1). Nature of the series: Inhibition of full-length recombinant HIV1 integrase at 20 ug/ml. In a few lines: (§1)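 Kit ELISA-type strand-transfer assay. Biotin end-labelled double-stranded HIV-1 LTR U5 donor oligo bound on streptavidin plates, then full-length recombinant HIV-1 integrase loaded. Compound added, followed by a 3′-end-modified double-stranded target oligo. Screened at 20 µg/mL, IC50 determined in µg/mL and converted to molar. Sodium azide positive control.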

The subject of series [5] is Human immunodeficiency virus 1. Nature of the series: Antiviral activity against HIV1 NL4.3 infected in human CEM-GFP T cells assessed as inhibition of p24 antigen production after 7 days by ELISA. The series is classed as functional, organism-based. To be noted: Human immunodeficiency virus 1, NL4.3, CCRF-CEM, 168 h. Summed up:
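CEM-GFP cells infected with HIV-1 NL4.3 at MOI 0.05, then cultured with compound for up to 7 days after infection. Day-7 supernatant p24 measured by antigen-capture ELISA. EC50 is the concentration giving 50% inhibition of virus production against untreated infected cells (n = 3). AZT positive control.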

The nature of series [6]: Cytotoxicity against human CEM-GFP cells after 48 hrs by MTT assay. The series is classed as cell-based, CCRF-CEM. In a few lines: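 MTT assay in CEM-GFP cells (2 × 10^4/well), 48 h exposure over a range of concentrations, with untreated and vehicle controls. Formazan dissolved and read at 540 nm. CC50 is the concentration giving 50% cytotoxicity in uninfected cells (n = 3).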

A short description of series [7]: Therapeutic index, ratio of CC50 for human CEM-GFP cells to EC50 for HIV1 NL4.3. The series is classed as cell-based. To be noted: read-out: Ratio CC50/EC50.
Series [8] concerns the target Human immunodeficiency virus type 1 integrase (Human immunodeficiency virus 1, UniProt Q7ZJM1). The series is described as follows: Inhibition of full-length recombinant HIV1 integrase. Summed up:
as §1

The subject of series [9] is Human immunodeficiency virus 1. Nature of the series: Antiviral activity against R5 tropic HIV1 IndieC infected in human TZM-bl cells expressing CD4, CCR5 and CXCR4 assessed as inhibition of virus entry at highest non cytotoxic concentration after 48 hrs by luciferase assay. The series is classed as functional. In a few lines: (§2)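 TZM-bl cells (10^4/well) seeded and left overnight at 37 °C. Compound added in DMEM/10% FBS for 1 h, then cells washed and infected for 4 h with IndieC (R5) or IIIB (X4).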

Series [10] relates to Human immunodeficiency virus 1. The series is described as follows: Antiviral activity against X4 tropic HIV1 3B infected in human TZM-bl cells expressing CD4, CCR5 and CXCR4 assessed as inhibition of virus entry at highest non cytotoxic concentration after 48 hrs by luciferase assay. The series is classed as functional. In a few lines:
as §2

Series [11] concerns the target Human immunodeficiency virus type 1 integrase (Human immunodeficiency virus 1) (UniProt Q7ZJM1). The settings on record: 5 ug/ml.

Sequence of Human immunodeficiency virus type 1 integrase (Human immunodeficiency virus 1) (Q7ZJM1 as listed by the source): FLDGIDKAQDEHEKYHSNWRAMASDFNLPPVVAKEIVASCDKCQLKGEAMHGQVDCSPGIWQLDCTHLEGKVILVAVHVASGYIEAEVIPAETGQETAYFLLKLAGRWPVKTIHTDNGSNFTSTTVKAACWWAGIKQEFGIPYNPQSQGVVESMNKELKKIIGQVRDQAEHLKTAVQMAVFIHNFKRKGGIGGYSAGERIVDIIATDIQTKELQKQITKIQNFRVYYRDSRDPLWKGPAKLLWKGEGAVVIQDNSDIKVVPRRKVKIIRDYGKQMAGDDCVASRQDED
Sequence of Human immunodeficiency virus type 1 integrase (Q7ZJM1 whole entry): as the sequence (Q7ZJM1 as listed by the source) above

With `CC(=O)Nc1ccc(C(=O)/C=C/c2ccc(O)c(O)c2)cc1`, the “inhibition (INH)” value in [1] is reported as 0%. Further, the outcome in series [2] was inactive. For the same compound, the MNTC at 48 h in series [3] turned out to be 1700 nM.
For `O=C(/C=C/c1ccc(O)c(O)c1)c1ccc(NC(=O)c2cccs2)cc1`, in series [1], the “inhibition (INH)” value worked out at 0%. Moreover, the outcome in series [2] was inactive. The MNTC at 48 h in series [3] is 2700 nM.
For the compound `O=C(/C=C/c1ccc(O)c(O)c1)c1ccc(NC(=O)c2ccco2)cc1`, the “inhibition (INH)” value in [1] is recorded as 24.2%. The result in series [2] was inactive. Besides, the MNTC at 48 h in [3] amounted to 2900 nM.
The corresponding values for `CC(C)CC(=O)Nc1ccc(C(=O)/C=C/c2ccc(O)c(O)c2)cc1` are 0%, “inactive” and 1400 nM.
`O=C(/C=C/c1ccc(O)c(O)c1)c1ccc(NC(=O)c2ccc(F)c(F)c2)cc1`: the inhibition (as a rule, the relative decrease from the control value, in per cent) in series [4] was determined as 74%. For the same compound, the “inhibition (INH)” value in series [1] turned out to be 77.6%; in series [9], 71.5%; in series [10], 0%. Further, the EC50 (as a rule, the concentration giving half of the maximal effect) in [5] came to 1.6 µM. For the same compound, half-maximal cytotoxicity in series [6] (CC50 at 48 h) was put at 15.7 µM. Further, the selectivity ratio in series [7] worked out at 9.8. Moreover, the IC50 (in general, the concentration at which inhibition is half-maximal) in series [8] was 28.5 µM. In addition, the result in [2] was inactive. In series [3], the MNTC at 48 h stood at 2500 nM.
As to `CC(C)C(=O)Nc1ccc(C(=O)/C=C/c2ccc(O)c(O)c2)cc1`, the “inhibition (INH)” value in series [1] was found to be 0%. Further, in series [2], the outcome was inactive. Also, the MNTC at 48 h in [3] came out at 1500 nM.
`O=C(/C=C/c1ccc(O)c(O)c1)c1ccc(NC(=O)c2ccc3ccccc3c2)cc1`: in series [1], the “inhibition (INH)” value was determined as 0%. For the same compound, in series [2], the result was inactive. Besides, the MNTC at 48 h in [3] was 2400 nM.
As to `[N-]=[N+]=[N-]` [SODIUM AZIDE], in series [8], the IC50 came to 1.2 µM. Also, in series [2], the result was inactive. In addition, in series [11], the inhibition worked out at 98.8%.
Take `O=C(Cc1cccs1)Nc1ccc(C(=O)/C=C/c2ccc(O)c(O)c2)cc1`: in series [4], the inhibition is 66.5%. Also, the “inhibition (INH)” value in series [1] was 71.6%; in [9], 52.9%; in series [10] it was 0%. Also, in [5], the 50% effective concentration (EC50) came to 0.9 µM. The cytotoxic concentration (CC50) (as a rule, the concentration giving 50% cytotoxicity) at 48 h in [6] is 51.4 µM. In addition, the selectivity ratio in [7] is 59.1. In series [8], the IC50 was 44.6 µM. Moreover, the outcome in [2] was inactive. The MNTC at 48 h in series [3] stood at 2600 nM.
With `O=C(/C=C/c1ccc(O)c(O)c1)c1ccc(NC(=O)c2ccc(C(F)(F)F)cc2F)cc1`, the “inhibition (INH)” value in [1] came out at 10.9%. Moreover, the outcome in [2] was inactive. In addition, in series [3], the MNTC at 48 h was found to be 2200 nM.
With `O=C(/C=C/c1ccc(O)c(O)c1)c1ccc(NC(=O)c2ccccc2)cc1`, the inhibition in series [4] was 56%. Moreover, the “inhibition (INH)” value in series [1] is 73%; in series [9], 58.6%; in series [10], 27.8%. Further, the 50% effective concentration (EC50) in series [5] was found to be 1.6 µM. The compound also displayed a half-maximal cytotoxic concentration (CC50) at 48 h in series [6] of 20.3 µM. For the same compound, the selectivity ratio in series [7] was 13. The IC50 in [8] is 50.2 µM. In addition, the outcome in [2] was inactive. Further, the MNTC at 48 h in [3] was 2800 nM.
As for `O=C(/C=C/c1ccc(O)c(O)c1)c1ccc(NC(=O)c2ccc(F)cc2F)cc1`, the “inhibition (INH)” value in series [1] worked out at 16%. The outcome in [2] was inactive. For the same compound, in series [3], the MNTC at 48 h is 6300 nM.
For `COc1ccc(C(=O)Nc2ccc(C(=O)/C=C/c3ccc(O)c(O)c3)cc2)cc1`, the inhibition in [4] stood at 66.8%. Further, the figures for the “inhibition (INH)” value in [1], in [9] and in series [10] were 92.4%, 55.8% and 0%, respectively. For the same compound, in series [5], the concentration for a half-maximal effect (EC50) was 1.9 µM. The compound further yielded a cytotoxic concentration (CC50) at 48 h in series [6] of 32.3 µM. For the same compound, in series [7], the selectivity ratio is 17.4. Moreover, in series [8], the IC50 came out at 25.2 µM. In addition, the result in series [2] was inactive. In series [3], the MNTC at 48 h is 6400 nM.
With `Nc1ccc(C(=O)/C=C/c2ccc(O)c(O)c2)cc1`, the “inhibition (INH)” value in [1] is reported as 0%. In addition, the outcome in series [2] was inactive. Besides, the MNTC at 48 h in series [3] was 3900 nM.
Consider `O=C(/C=C/c1ccc(O)c(O)c1)c1ccc(NC(=O)C23C[C@H]4C[C@@H](C2)C[C@@H](C3)C4)cc1`, for which, in [4], the inhibition worked out at 67.7%. Further, the “inhibition (INH)” value in series [1] stood at 86.1%; in series [9], 59.6%; in series [10], 0%. The EC50 in series [5] worked out at 4.2 µM. Also, the 50% cytotoxic concentration (CC50) at 48 h in [6] was 13.5 µM. Moreover, the selectivity ratio in series [7] stood at 3.2. Also, the 50% inhibitory concentration (IC50) in series [8] stood at 36.8 µM. Moreover, the result in series [2] was inactive. The MNTC at 48 h in series [3] stood at 6000 nM.
For `Cc1cn([C@H]2C[C@H](N=[N+]=[N-])[C@@H](CO)O2)c(=O)[nH]c1=O` [ZIDOVUDINE], the “inhibition (INH)” value in [1] was 89.8%. Further, the EC50 in series [5] came out at 1.1 µM. Moreover, in [6], half-maximal cytotoxicity (CC50 at 48 h) was put at 24.1 µM. The outcome in series [2] was inactive. For the same compound, the MNTC at 48 h in [3] turned out to be 5000 nM.
